Bioassay records (PubChem BioAssay)
Compounds with a hit are over-represented: about 2.1% of the library has one in this group of screens.
Calpain2 inh: inhibitors of pig calpain II, primary screen, biochemical, fluorogenic peptide substrate, 1536-well | purified calpain II, 30 min | inhibition, % at 16 µM | 220,000 tested, 0.37% active;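 active = inhibition above about 50%, limit read from the data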
Runt-CBFb FRET: inhibitors of RUNX1 Runt–CBFb binding, primary screen, biochemical, FRET, Cerulean-Runt, Venus-CBFb, uHTS; Runt-related transcription factor 1 (Homo sapiens) + Core-binding factor subunit beta …; Cerulean-Runt/Venus-CBFb FRET ratio 530/480, 1 h; inhibition, % at 20 µM; 220,000 tested, 0.46% active; AID 1496, 2009;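 active = inhibition over about 50% at 20 µM in the single-dose screen, limit read from the data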
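Assay system: Cerulean-Runt domain / Medium: Tris 50 mM pH 7.5, KCl, K2SO4, 0.01% BSA / Timing: protein complex preformed 1 h, compound exposure 1 h, room temperature, dark / Measured by: FRET, excitation 422 nm, emission at 530 and 480 nm / Evaluation: loss of energy transfer signal / Control set: 5 µM unlabeled CBFb as full-inhibition high control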
RanGTP-Impb inh: inhibitors of RanGTP-importin-beta interaction, primary screen, biochemical, FRET, CFP-Ran, YFP-importin-beta, homogeneous. AID 2216, 2009. 300,000 tested, 1.1% active. inhibition, % (test concentration not listed). cell-free CFP-Ran/YFP-importin-beta FRET ratio. Ran GTPase (GTP-bound) - importin-beta complex;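 active = more than half of the replicate wells show a fall in the fluorescence ratio signal beyond about 16%, limit read from the data, passing the limit was not always enough; inconclusive = exactly half of the replicate wells pass the set limit; inactive = fewer than half of replicates pass the limit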
Runt-SMMHC FRET: inhibitors of RUNX1 Runt–CBFb-SMMHC binding, primary screen, biochemical, FRET, Cerulean-Runt, Venus-CBFb-SMMHC, uHTS. inhibition, % at 20 µM. Cerulean-Runt/Venus-CBFb-SMMHC FRET ratio 530/480, 1 h. Runt-related transcription factor 1 (Homo sapiens) + Core-binding factor subunit beta …. 220,000 tested, 0.74% active;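 active = mean inhibition across duplicate retests at 20 µM reaching about 50%, limit read from the data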;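 also: inhibitors lower the FRET ratio by blocking Runt binding to CBFb-SMMHC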
FAS TE block: FAS thioesterase domain inhibitors, primary screen, biochemical, fluorescence intensity, uHTS; Fatty acid synthase (Homo sapiens), P49327; AID 602261, 2012; 360,000 tested, 0.67% active; inhibition, % at 15 µM; recombinant FAS-TE, OMFH fluorogenic substrate, fluorescence endpoint;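 active = compounds whose normalised, plate-corrected inhibition of enzyme fluorescence in the single-dose primary screen is 50% or more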
Target sequence (P49327 whole entry, looked up, the tested form may be a part): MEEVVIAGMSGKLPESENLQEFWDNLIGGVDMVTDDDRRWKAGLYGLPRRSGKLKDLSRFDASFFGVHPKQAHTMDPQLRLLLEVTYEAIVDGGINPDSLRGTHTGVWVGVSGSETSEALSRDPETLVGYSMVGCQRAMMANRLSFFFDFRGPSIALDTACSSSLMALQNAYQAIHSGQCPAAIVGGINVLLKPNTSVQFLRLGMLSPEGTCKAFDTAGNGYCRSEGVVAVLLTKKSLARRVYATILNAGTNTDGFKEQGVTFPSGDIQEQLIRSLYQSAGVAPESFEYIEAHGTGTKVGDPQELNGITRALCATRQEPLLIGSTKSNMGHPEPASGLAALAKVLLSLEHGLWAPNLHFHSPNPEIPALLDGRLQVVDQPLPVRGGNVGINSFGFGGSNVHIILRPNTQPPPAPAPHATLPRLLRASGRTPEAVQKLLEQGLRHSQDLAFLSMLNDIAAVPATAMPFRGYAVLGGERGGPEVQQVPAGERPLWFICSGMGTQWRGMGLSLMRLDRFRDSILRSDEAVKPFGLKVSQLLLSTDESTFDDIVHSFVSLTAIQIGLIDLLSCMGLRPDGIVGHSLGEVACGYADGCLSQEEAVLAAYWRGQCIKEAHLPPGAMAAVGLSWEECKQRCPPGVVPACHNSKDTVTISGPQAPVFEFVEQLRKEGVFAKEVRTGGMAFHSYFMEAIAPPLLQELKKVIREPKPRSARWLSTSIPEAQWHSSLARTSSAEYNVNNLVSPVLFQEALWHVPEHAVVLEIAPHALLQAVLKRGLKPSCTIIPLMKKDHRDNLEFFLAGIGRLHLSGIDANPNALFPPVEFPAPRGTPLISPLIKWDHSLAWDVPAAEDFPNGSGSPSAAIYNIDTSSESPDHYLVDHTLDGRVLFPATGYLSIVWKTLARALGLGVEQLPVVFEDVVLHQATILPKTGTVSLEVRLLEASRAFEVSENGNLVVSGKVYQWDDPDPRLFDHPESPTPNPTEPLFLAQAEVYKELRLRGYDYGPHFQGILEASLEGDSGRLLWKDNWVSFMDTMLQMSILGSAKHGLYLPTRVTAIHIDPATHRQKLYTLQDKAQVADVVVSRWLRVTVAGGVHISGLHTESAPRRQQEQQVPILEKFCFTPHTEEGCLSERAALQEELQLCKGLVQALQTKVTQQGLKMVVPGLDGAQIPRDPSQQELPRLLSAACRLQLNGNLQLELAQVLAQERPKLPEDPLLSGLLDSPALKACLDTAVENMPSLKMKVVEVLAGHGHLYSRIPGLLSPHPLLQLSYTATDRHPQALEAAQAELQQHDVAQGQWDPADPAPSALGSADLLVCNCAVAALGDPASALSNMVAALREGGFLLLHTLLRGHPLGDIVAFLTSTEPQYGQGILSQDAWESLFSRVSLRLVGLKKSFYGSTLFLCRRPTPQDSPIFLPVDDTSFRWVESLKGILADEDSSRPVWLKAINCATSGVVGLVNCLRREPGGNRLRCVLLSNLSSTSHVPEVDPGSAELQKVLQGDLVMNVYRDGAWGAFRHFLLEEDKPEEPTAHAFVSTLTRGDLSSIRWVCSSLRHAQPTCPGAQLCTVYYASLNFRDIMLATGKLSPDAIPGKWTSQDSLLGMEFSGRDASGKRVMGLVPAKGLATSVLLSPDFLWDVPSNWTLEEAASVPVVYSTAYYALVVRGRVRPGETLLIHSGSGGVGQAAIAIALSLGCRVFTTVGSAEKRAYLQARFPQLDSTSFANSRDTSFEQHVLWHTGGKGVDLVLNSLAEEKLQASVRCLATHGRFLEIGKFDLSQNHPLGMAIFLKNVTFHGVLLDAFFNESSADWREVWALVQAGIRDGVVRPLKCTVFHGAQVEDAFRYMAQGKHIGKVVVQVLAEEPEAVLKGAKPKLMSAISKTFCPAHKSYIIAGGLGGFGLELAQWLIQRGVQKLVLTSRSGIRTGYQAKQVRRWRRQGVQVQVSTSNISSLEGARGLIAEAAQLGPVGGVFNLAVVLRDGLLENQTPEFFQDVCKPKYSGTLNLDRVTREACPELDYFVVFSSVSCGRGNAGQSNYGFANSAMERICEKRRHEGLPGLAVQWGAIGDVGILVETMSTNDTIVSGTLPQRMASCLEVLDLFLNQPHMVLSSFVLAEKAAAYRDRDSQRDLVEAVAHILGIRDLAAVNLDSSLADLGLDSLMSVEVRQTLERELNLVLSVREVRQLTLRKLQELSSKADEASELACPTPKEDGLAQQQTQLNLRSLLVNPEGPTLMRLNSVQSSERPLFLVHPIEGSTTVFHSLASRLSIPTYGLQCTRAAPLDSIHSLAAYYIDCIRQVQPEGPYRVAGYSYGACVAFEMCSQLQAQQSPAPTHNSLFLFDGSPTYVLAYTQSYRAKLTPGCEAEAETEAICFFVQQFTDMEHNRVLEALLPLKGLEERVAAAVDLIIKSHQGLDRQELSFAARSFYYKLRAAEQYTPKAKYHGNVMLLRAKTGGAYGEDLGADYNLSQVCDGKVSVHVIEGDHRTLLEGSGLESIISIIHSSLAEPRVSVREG
Numbers stand for hits; - = inactive; ? = inconclusive; . = not tested or not shown.

SMILES	Calpain2 inh	Runt-CBFb FRET	RanGTP-Impb inh	Runt-SMMHC FRET	FAS TE block
Cc1ccc(C(=O)Nn2c(N)c(S(=O)(=O)c3ccc(C)cc3)c3nc4ccccc4nc32)cc1	-	-	-	-	-
O=C(Nc1cccc(-c2nc3cccnc3s2)c1)c1cccnc1Cl	-	-	-	-	-
C[C@H]1CN([C@@H](C)CO)S(=O)(=O)c2ccc(Br)cc2O[C@@H]1CN(C)C(=O)Cc1ccccc1	.	.	.	.	-
CCn1nc(NC(C)=O)c2cc3cccc(C)c3nc21	.	.	?	.	-
CCCC(=O)Oc1ccc2c(C)cc(=O)oc2c1	-	-	?	-	-
COCCNc1cc(C)c(C#N)c2nc3ccccc3n12	-	-	25	-	-
CCOCCCNC(=S)NCCCNc1nc2ccc(C)cc2cc1C#N	-	93	.	89	.
COc1ccc(CNC(=O)CCCNS(=O)(=O)c2cccc3nonc23)cc1	-	-	63	-	-
Cc1ccc(C(C(=O)NC2CCCC2)N(C(=O)Cc2cccs2)c2ccc(C)c(C)c2)o1 (centres undefined)	62.5	-	.	-	-
O=[N+]([O-])c1cccc(S(=O)(=O)N2CCN(c3ccccn3)CC2)c1	.	.	-	.	-
CCOC(=O)N1CCN(C(=O)c2cn(CC)c3ccc(S(=O)(=O)N(C)C4CCCCC4)cc3c2=O)CC1	.	.	-	.	-
Cc1ccc(C)c(NC(=O)C(OC(=O)c2ccc(CO)cc2)c2ccccc2)c1 (centres undefined)	.	.	.	.	-
CCCCn1nc(NC(=O)COC)c2cc3cc(OC)ccc3nc21	.	.	99.1	.	-
CCC(=O)N1N=C(c2cccs2)CC1c1ccco1 (centres undefined)	-	-	-	-	-
CC1(C)CC(=O)C2=C(C1)N(c1cccc(O)c1)C1=C(C2)C(=O)CC(C)(C)C1	-	-	74	57	-
COc1ccccc1-n1nnnc1SCc1cc2c(cc1Br)OCO2	50	-	-	-	-
CCOc1ccc(-n2c(SCC(=O)Nc3ccc4c(c3)OCO4)nc3c(c2=O)SCC3)cc1	.	-	.	-	-
CCOc1ccccc1NC(=O)c1cc2ccccc2oc1=O	.	.	-	.	-
COc1ccc2cc(C(N)=O)c(=Nc3ccccc3)oc2c1	-	.	-	-	-
CCn1nc(NC(=O)c2ccccn2)c2cc3cc(C)ccc3nc21	-	-	89.2	82.2	-
CCOCCCNC(=S)NCCNc1nc2ccc(C)cc2cc1C#N	-	81	31	111	-
Cn1c(NNC(=O)c2ccc(C(C)(C)C)cc2)cc(=O)n(C)c1=O	-	-	-	77.2	-
COc1ccc(CCNC(=O)c2cc3c(=O)n4cccc(C)c4nc3n(Cc3ccco3)c2=N)cc1OC	.	.	53.4	.	-
COc1ccc(C2c3c(c(C)c(C)oc3=O)Oc3c(C)c(C)oc(=O)c32)cc1	.	.	.	.	-
N#CCC(=O)Nc1ccc(C(=O)OCC(=O)NC2CCCc3ccccc32)cc1 (centres undefined)	.	.	.	.	-
SMILES	Calpain2 inh	Runt-CBFb FRET	RanGTP-Impb inh	Runt-SMMHC FRET	FAS TE block
CN(C)S(=O)(=O)c1ccc(N2CCCC2)c(C(=O)N2CCN(S(=O)(=O)c3ccccc3F)CC2)c1	.	.	-	.	-
O=C(Nc1nnc(-c2ccccc2SCc2ccccc2F)s1)Nc1ccccc1F	50.8	-	-	-	-
CCn1nc(NC(=O)c2cccnc2)c2cc3ccccc3nc21	-	-	18.7	-	-
O=C(NNC(=O)c1ccccc1C(F)(F)F)c1csc(N2CCOCC2)n1	.	.	-	.	-
COC(=O)c1ccccc1NC(=O)CCCn1nc([N+](=O)[O-])cc1C	-	-	-	-	-
O=C(CNC(=O)OCc1ccccc1)Oc1ccc2ccc(=O)oc2c1	.	.	-	.	-
CCC(=O)Oc1ccc2c(C)c(Cl)c(=O)oc2c1	-	82.6	25.2	127.2	-
Cc1ccc(C(C(=O)NC2CCCC2)N(C(=O)Cc2cccs2)c2ccc3c(c2)OCCO3)cc1 (centres undefined)	-	-	-	-	60.9
CCOc1ccc(NC(=O)Cn2cc(C(=O)C3CC3)c3ccccc32)cc1	.	.	-	.	-
CC(C)(C)c1ccc(C2=CC(c3ccccc3F)n3ncnc3N2)cc1 (centres undefined)	.	.	25.1	.	-
N#Cc1ccc(C(=O)NCC2CCCCC2)cc1	.	.	-	.	-
CC1(C)c2ssc(=S)c2-c2ccccc2N1C(=O)c1ccco1	-	122.0	-	-	-
COc1ccc(-c2ccc3c(c2)S(=O)(=O)c2cccc(C(=O)N4CCN(c5ccccn5)CC4)c2C3=O)cc1OC	.	.	.	.	-
Cc1cc(NC(=O)C(C)Oc2ccc(Cl)cc2Cl)no1 (centres undefined)	.	.	38	.	-
CC(=O)Nc1cc2ccccc2oc1=O	-	-	-	-	-
COc1ccc(CCNC(=O)c2cc3c(=O)n4cccc(C)c4nc3n(CC3CCCO3)c2=N)cc1 (centres undefined)	.	.	-	.	-
C=CCN(CC=C)c1nc2ccccc2nc1C(C#N)C(=O)OCCOC (centres undefined)	-	-	19.8	61.1	-
Cc1cccc2cc3c(NC(=O)CC(C)C)nn(C)c3nc12	-	-	-	-	-
Cc1cc(C(=O)COC(=O)c2ccc(O)cc2O)c(C)n1C(C)C	.	.	.	.	-
Cc1cc(C)nc(N(C#N)Cc2cccc(Cl)c2)n1	-	-	51	-	-
N#CCC(=O)N/N=C/c1cc([N+](=O)[O-])ccc1N1CCOCC1	-	-	-	-	-
O=C1NC(=S)S/C1=C\c1ccc(SCc2ccco2)o1	52	-	.	-	-
O=C(Nc1ccc(Cl)c(Cl)c1)c1ccc(Cn2cc(Cl)cn2)cc1	53	-	-	-	-
COC(=O)C1=CN(Cc2ccc(C)cc2)C=C(C(=O)OC)C1c1cc(OC)c(OC)c(OC)c1	.	.	-	.	-
COc1ccc(S(=O)(=O)NCCCN2CCCC2=O)cc1OC	.	.	-	.	-
